Data published in publication PMC11421684 (Food and chemical toxicology : an international journal …, 2014).
Where “and” joins values, the source holds several entries; their conditions need not be identical. Equal values may be shown once.

What was measured:
[1] = tested on: kidney and bladder; test: Histopathology of kidney and bladder; assay type: in vivo, rat
[2] = Body weight and organ weights standardized to body weight; assay type: in vivo, rat; settings: for GD20 Body weight (g ± SEM) / Heart weight standardized to body weight (% ± SEM) / Left kidney weight standardized to body weight (% ± SEM) / Liver weight standardized to body weight (% ± SEM) / Right kidney weight standardized to body weight (% ± SEM) / Spleen weight standardized to body weight (% ± SEM) / Paired kidney weight standardized to body weight (% ± SEM): 1000 mg/kg BW/day; for Paired kidney weight standardized to body weight (% ± SEM): group mean, 1000 mg/kg/day
[3] = Amniotic fluid triazine analysis by LC-MS/MS; assay type: in vivo, rat; settings: pregnant female rats, pooled by dam; label = dose group; LOD 0.4 μg/mL
How it was run: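 Amniotic fluid came from GD20 dams gavaged for 10 days with vehicle or 1000 mg/kg BW/day test compound. Melamine and cyanuric acid were measured by a previously published LC-MS/MS method, validated with pre-spiked amniotic fluid. Serum-to-amniotic fluid Pearson correlations were run only on rats with both samples (p ≤ 0.05).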

[4] = Serum triazine analysis by LC-MS/MS; assay type: in vivo; settings: pregnant female rats, individual rat; label = dose group; LOD 0.4 μg/mL
How it was run: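 Serum was collected from each rat after 10 daily gavages of 1000 mg/kg BW/day test compound or vehicle. Melamine and cyanuric acid were quantified by a previously published LC-MS/MS method, validated with pre-spiked serum samples at several fortification levels. Natural-log serum concentrations were compared between pregnant and non-pregnant rats by two-sided t-test (p ≤ 0.05).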

[5] = Serum chemistry, renal function; assay type: in vivo, rat; settings: for Blood urea nitrogen (mean ± SEM) / Creatinine (mean ± SEM) / Uric acid (mean ± SEM): serum
How it was run: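 Serum was taken from pregnant and non-pregnant rats after 10 days of gavage with vehicle or 1000 mg/kg BW/day test compound. Samples were brought to room temperature. BUN, creatinine and uric acid were measured on a benchtop veterinary chemistry analyser. Results were compared with control and the other treated group.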

[6] = tested on: fetuses; test: Fetal data; assay type: in vivo, rat; settings: dams, 1000 mg/kg BW/day, GD20
How it was run: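 Dams were dosed by gavage (1000 mg/kg BW/day or 1% CMC-Na vehicle) for 10 days from GD10. At GD20 necropsy, the gravid uterus was removed whole and weighed. Each viable fetus was recorded for uterine position, sex, weight, crown-rump length and external abnormalities. Runts were defined as below 70% of the control litter average weight by gender.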

[7] = tested on: pregnant rats; test: Reproductive indices at necropsy; assay type: in vivo, rat
How it was run: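 Time-pregnant rats were gavaged daily for 10 days from GD10 with 1% CMC-Na or 1000 mg/kg BW/day test compound. At necropsy the gravid uterus was removed whole and weighed, and corpora lutea, implants, and early and late deaths were recorded. Groups were compared against both control and the other triazine group.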

[8] = oral, female rats; ref Jacob et al., 2012; cited from earlier work
[9] = Weight gains, feed and water consumption of gavaged rats; assay type: in vivo, rat; settings: for Total feed consumption (g ± SEM) / Total water consumption (g ± SEM): 1000 mg/kg BW/day
How it was run: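 Rats were housed singly at 18–26 °C, 40–70% RH and 12 h light/dark, with feed and water ad libitum. They were gavaged for 10 days from GD10 with vehicle (1% CMC-Na) or 1000 mg/kg BW/day test compound. Fluid intake was measured every 3 days and feed every 7 days. For dams, adjusted gain = GD20 body weight minus gravid uterus weight and GD10 weight.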

[10] = Formalin, ethanol and freezing effects on renal crystals; parameters: species or system rat
How it was run: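 Fresh kidney wet-mounts with crystal rank 4–5 were flooded with 10% neutral buffered formalin and photographed repeatedly. Times were 0, 1, 2, 3 and 24 h for melamine-exposed kidney and 0, 10, 20, 30 min and 1 h for cyanuric acid-exposed kidney. Sections in 100% ethanol were checked daily for up to 6 days. Frozen tissue, either freeze–thawed or held at −70 °C, was cut into 6 μm cryosections, unstained or unfixed H&E.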

[11] = tested on: rats; test: Clinical observations and survival; assay type: in vivo, rat; settings: pregnant and non-pregnant rats; 1000 mg/kg BW/day
How it was run: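 Female rats, time-pregnant or non-pregnant, were weight-stratified and randomised from GD10. They were gavaged each morning for 10 days with 1% CMC-Na vehicle or 1000 mg/kg BW/day test compound at 1 mL/100 g (n = 11/group; pregnant high-triazine group n = 13). Observations were made at least twice on day 1, then at least daily, covering skin, fur, eyes, mucosa, autonomic/CNS signs and behaviour. Animals removed early were counted as deaths.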

[12] = tested on: kidney; test: Kidney wet-mount analysis for renal crystals; assay type: in vivo, rat; settings: pregnant and non-pregnant combined, wet-mount
How it was run: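 After 10 days of gavage at 1000 mg/kg BW/day, a thin fresh renal slice spanning cortex and medulla was weighed. It was compressed between two slides with a coverslip and examined fresh by light microscopy. Crystals were ranked on a subjective 0–5 scale; some views used polarised light.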

[13] = not pregnant rats, 1000 mg/kg BW/day
[14] = pregnant and non-pregnant pooled
[15] = pregnant rats, 1000 mg/kg BW/day
[16] = dams, 1000 mg/kg BW/day, necropsy GD20

Q: What does the source list for Oc1nc(O)nc(O)n1 [CYA, cyanuric acid]?
A: Number of rats with epithelial necrosis in the bladder ([1]; MEL: pregnant rats, minimal to marked, CYA: 1 pregnant, 2 non-pregnant, mild): Three; Number of rats with tubular dilation and necrosis ([1]; kidney, H&E, of 22 treated rats): 5; GD20 Body weight (g ± SEM) ([2]; not pregnant rats): 234.3 ± 4.5 g; Heart weight standardized to body weight (% ± SEM) ([2]; not pregnant rats): 0.38 ± 0.01%; Left kidney weight standardized to body weight (% ± SEM) ([2]; not pregnant rats): 0.43 ± 0.02%; Liver weight standardized to body weight (% ± SEM) ([2]; not pregnant rats): 3.48 ± 0.07 %; Right kidney weight standardized to body weight (% ± SEM) ([2]; not pregnant rats): 0.45 ± 0.03%; Spleen weight standardized to body weight (% ± SEM) ([2]; not pregnant rats): 0.23 ± 0.02%; Paired kidney weight standardized to body weight (% ± SEM) ([2]; not pregnant rats): 0.88% and 0.88 ± 0.05%; GD20 Body weight (g ± SEM) ([2]; pregnant rats): 351.3 ± 6.1 g; Heart weight standardized to body weight (% ± SEM) ([2]; pregnant rats): 0.30 ± 0.01%; Left kidney weight standardized to body weight (% ± SEM) ([2]; pregnant rats): 0.28 ± 0.02%; Liver weight standardized to body weight (% ± SEM) ([2]; pregnant rats): 3.58 ± 0.09%; Right kidney weight standardized to body weight (% ± SEM) ([2]; pregnant rats): 0.30 ± 0.01%; Spleen weight standardized to body weight (% ± SEM) ([2]; pregnant rats): 0.17 ± 0.01%; Paired kidney weight standardized to body weight (% ± SEM) ([2]; pregnant rats): 0.58% and 0.58 ± 0.03%; Standardized paired kidney weight of individual rats with renal crystals ([2]; two non-pregnant rats with crystals, both the same value): 1.22%; Standardized paired kidney weight of individual rats with renal crystals ([2]; two pregnant rats with crystals): 0.74% and 0.77%; MEL concentration, Amniotic Fluid [3]: <LOD; MEL concentration, Serum [4]: <LOD; Effect on uric acid serum levels versus control rats ([5]; 1000 mg/kg BW/day): did not appear to have an effect; Mean BUN of treated rats with renal crystals ([5]; 4 rats (2 pregnant and 2 non-pregnant)): 31 mg/dL; Blood urea nitrogen (mean ± SEM) [5, 13]: 17.82 ± 2.33 mg/dL; Creatinine (mean ± SEM) [5, 13]: 0.59 ± 0.07 mg/dL; Uric acid (mean ± SEM) [5, 13]: 5.26 ± 0.27^& mg/dL; Mean BUN of the other treated rats (without crystals) [5, 14]: 15 mg/dL; Mean creatinine of treated rats with crystals [5, 14]: 1.1 mg/dL; Mean creatinine of treated rats without crystals [5, 14]: 0.5 mg/dL; Blood urea nitrogen (mean ± SEM) [5, 15]: 17.45 ± 2.26 mg/dL; Creatinine (mean ± SEM) [5, 15]: 0.59 ± 0.07 mg/dL; Uric acid (mean ± SEM) [5, 15]: 3.37 ± 0.28 mg/dL; Average crown rump length (mean cm ± SEM) [6]: 4.10 ± 0.02 cm; Average fetal body weight (g ± SEM) [6]: 4.06 ± 0.05 g; Litter size (mean ± SEM) [6]: 13.2 ± 0.6; Effect on reproductive indices compared with controls ([7]; 1000 mg/kg BW/day): did not appear to have an effect; No. corpea lutea (mean ± SEM) ([7]; dams, 1000 mg/kg BW/day gavage GD10-20, necropsy GD20): 15.1 ± 0.5; Early and late deaths (mean% of implants ± SEM) [7, 16]: 3.4 ± 1.6 % of implants; Early deaths (mean% of implants ± SEM) [7, 16]: 1.3 ± 0.9 % of implants; Implant efficiency (mean% ± SEM) [7, 16]: 90.7 ± 3.0%; Late deaths (mean% of implants ± SEM) [7, 16]: 2.0 ± 1.6 % of implants; No. fetuses alive (mean ± SEM) [7, 16]: 13.2 ± 0.6; No. implants (mean ± SEM) [7, 16]: 13.6 ± 0.5; Percent alive both genders (mean% ± SEM) [7, 16]: 96.7 ± 1.6%; Percent live females (mean% ± SEM) [7, 16]: 40.7 ± 3.8%; Area under the curve (AUC) [8]: 1375 ng·h/mL; Half-life [8]: 59.4 min; Total feed consumption (g ± SEM) ([9]; not pregnant rats): 158.6 ± 8.8 g; Total water consumption (g ± SEM) ([9]; not pregnant rats): 264 ± 21.2 g; Total bw gain (g ± SEM) ([9]; not pregnant rats, 1000 mg/kg BW/day gavage 10 days, brackets indicate negative): 16.0 ± 4.1 g; Total feed consumption (g ± SEM) ([9]; pregnant rats): 220.1 ± 5.4 g; Total water consumption (g ± SEM) ([9]; pregnant rats): 353.6 ± 17.5 g; Total bw gain (g ± SEM) ([9]; pregnant rats, 1000 mg/kg BW/day gavage GD10-20): 94.2 ± 3.3 g; Stability of crystals to freeze–thaw cycles ([10]; frozen kidney tissue, CYA stable if held at −70 °C): dissolved; Time at which almost all crystals were gone in formalin ([10]; kidney wet-mount sections): 30 min; Maternal health during 10 day dosing period [11]: no treatment related health effects; Treated rats that developed renal crystals (percent) ([12]; MEL n = 24, CYA n = 22): 18%; Number of treated rats that developed renal crystals ([12]; MEL of 24, CYA of 22): 4
